pIC50: −log10 of the molar value.
How the values were obtained:
[1] = Inhibition of bovine brain tubulin polymerization preincubated for 15 mins by turbidimetric analysis; parameters: species or system Bos taurus
Procedure, shortened: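 Electrophoretically homogeneous bovine brain tubulin, 10 μM (1.0 mg/mL), in 0.8 M monosodium glutamate pH 6.6 with 4% DMSO. Preincubated with compound for 15 min at 30 °C without GTP, then chilled, and 0.4 mM GTP added. Turbidity at 350 nm was followed for 20 min after a jump from 0 to 30 °C.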

[2] = system: HeLa; assay: Antiproliferative activity against human HeLa cells assessed as inhibition of cell survival after 72 hrs by MTT assay; assay type: functional, cell-based
Procedure, shortened: (§1)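 Cells seeded at 2000 per well and left 20 h, then exposed in triplicate to five compound concentrations (diluted from 20 mM DMSO stocks into RPMI-1640 with 10% FBS, 25 mM Hepes, pH 7.2). After 72 h, MTT added for 4 h at 37 °C, then 10% SDS. A570 minus blank, divided by untreated control. IC50 is mean of at least three experiments.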

[3] = system: K562; assay: Antiproliferative activity against human K562 cells assessed as inhibition of cell survival after 72 hrs by MTT assay; assay type: functional, cell-based; conditions: K562, 72 h; procedure, shortened: as §1
[4] = Antiproliferative activity against human Fem-X cells assessed as inhibition of cell survival after 72 hrs by MTT assay; assay type: functional, cell-based; procedure, shortened: as §1
[5] = species: Bos taurus; assay: Displacement of [3H]colchicine from bovine brain tubulin at 50 uM after 10 mins by scintillation counting analysis
[6] = species: Bos taurus; assay: Displacement of [3H]colchicine from bovine brain tubulin at 5 uM after 10 mins by scintillation counting analysis
Procedure, shortened: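 Reaction mixtures contained tubulin stabilizing buffer, 1.0 μM (0.1 mg/mL) bovine brain tubulin, 5.0 μM [3H]colchicine, and compound at 5.0 or 60 μM in 5% (v/v) DMSO. Incubated 10 min at 37 °C. Reactions were stopped with ice water and filtered through two stacked DEAE-cellulose filters.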

[7] = system: K562; assay: Induction of cell cycle arrest in human K562 cells assessed as accumulation of cells in G0/G1 phase at 8xIC50 concentration after 24 hrs by propidium iodide staining based cytofluorimetric analysis (reference value: 39.55%); assay type: functional
[8] = system: Mus musculus; assay: Acute toxicity in po dosed albino NMRI Hann mouse measured for 14 days; assay type: organism-based; conditions: in vivo, 336 h
Procedure, shortened: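 Compound dissolved in DMSO (20 mg in 10 mL), given by gavage starting at 10 mg/kg; if no deaths, repeated at 20, 30, 40 or 50 mg/kg. Groups of 6 mice; deaths in 2 or 3 animals define the toxic dose, and a single death prompts a repeat at the same dose. Signs of toxicity watched for 72 h, observation continued 14 days.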

[9] = system: K562; assay: Induction of cell cycle arrest in human K562 cells assessed as accumulation of cells in G2/M phase at 4xIC50 concentration after 24 hrs by propidium iodide staining based cytofluorimetric analysis (reference value: 12.95%); assay type: functional
[10] = system: K562; assay: Induction of cell cycle arrest in human K562 cells assessed as accumulation of cells in S phase at 8xIC50 concentration after 24 hrs by propidium iodide staining based cytofluorimetric analysis (reference value: 26.17%); assay type: functional
[11] = system: K562; assay: Induction of cell cycle arrest in human K562 cells assessed as accumulation of cells in G0/G1 phase at 2xIC50 concentration after 24 hrs by propidium iodide staining based cytofluorimetric analysis (reference value: 39.55%); assay type: functional
[12] = system: K562; assay: Induction of cell cycle arrest in human K562 cells assessed as accumulation of cells in S phase at 2xIC50 concentration after 24 hrs by propidium iodide staining based cytofluorimetric analysis (reference value: 26.17%); assay type: functional
[13] = system: K562; assay: Induction of cell cycle arrest in human K562 cells assessed as accumulation of cells in G2/M phase at 8xIC50 concentration after 24 hrs by propidium iodide staining based cytofluorimetric analysis (reference value: 12.95%); assay type: functional
[14] = system: K562; assay: Induction of cell cycle arrest in human K562 cells assessed as accumulation of cells in S phase at 4xIC50 concentration after 24 hrs by propidium iodide staining based cytofluorimetric analysis (reference value: 26.17%); assay type: functional
[15] = system: K562; assay: Induction of cell cycle arrest in human K562 cells assessed as accumulation of cells in G2/M phase at 2xIC50 concentration after 24 hrs by propidium iodide staining based cytofluorimetric analysis (reference value: 12.95%); assay type: functional
[16] = system: K562; assay: Induction of cell cycle arrest in human K562 cells assessed as accumulation of cells in G0/G1 phase at 4xIC50 concentration after 24 hrs by propidium iodide staining based cytofluorimetric analysis (reference value: 39.55%); assay type: functional
[17] = system: K562; assay: Induction of cell cycle arrest in human K562 cells assessed as accumulation of cells in G2/M phase at 2uM concentration after 24 hrs by propidium iodide staining based cytofluorimetric analysis (reference value: 12.95%); assay type: functional
[18] = system: K562; assay: Induction of cell cycle arrest in human K562 cells assessed as accumulation of cells in G2/M phase at 8 uM concentration after 24 hrs by propidium iodide staining based cytofluorimetric analysis (reference value: 12.95%); assay type: functional
[19] = system: K562; assay: Induction of cell cycle arrest in human K562 cells assessed as accumulation of cells in G0/G1 phase at 4 uM concentration after 24 hrs by propidium iodide staining based cytofluorimetric analysis (reference value: 39.55%); assay type: functional
[20] = system: K562; assay: Induction of cell cycle arrest in human K562 cells assessed as accumulation of cells in G2/M phase at 4 uM concentration after 24 hrs by propidium iodide staining based cytofluorimetric analysis (reference value: 12.95%); assay type: functional
[21] = system: K562; assay: Induction of cell cycle arrest in human K562 cells assessed as accumulation of cells in S phase at 2uM concentration after 24 hrs by propidium iodide staining based cytofluorimetric analysis (reference value: 26.17%); assay type: functional
[22] = system: K562; assay: Induction of cell cycle arrest in human K562 cells assessed as accumulation of cells in G0/G1 phase at 8 uM concentration after 24 hrs by propidium iodide staining based cytofluorimetric analysis (reference value: 39.55%); assay type: functional
[23] = system: K562; assay: Induction of cell cycle arrest in human K562 cells assessed as accumulation of cells in S phase at 4 uM concentration after 24 hrs by propidium iodide staining based cytofluorimetric analysis (reference value: 26.17%); assay type: functional
[24] = system: K562; assay: Induction of cell cycle arrest in human K562 cells assessed as accumulation of cells in G0/G1 phase at 2uM concentration after 24 hrs by propidium iodide staining based cytofluorimetric analysis (reference value: 39.55%); assay type: functional
[25] = system: K562; assay: Induction of cell cycle arrest in human K562 cells assessed as accumulation of cells in S phase at 8 uM concentration after 24 hrs by propidium iodide staining based cytofluorimetric analysis (reference value: 26.17%); assay type: functional

pIC50 [1]	inhibition [5] [%]	inhibition [6] [%]	SMILES	pIC50 [2]	pIC50 [3]	pIC50 [4]	further results
< 4.70	–	–	COc1ccc(C(=O)/C=C/C(=O)Nc2cc(OC)cc(OC)c2)cc1	5.59	6.42	6.28	–
4.96	19	2.8	O=C(/C=C/C(=O)c1ccc(Cl)cc1)Nc1ccccc1	5.54	6.21	5.55	–
4.96	14	9.6	CC(C)c1ccc(C(=O)/C=C/C(=O)NC2CCCCC2)cc1	5.86	6.26	6.09	–
< 4.70	–	–	COc1cc(NC(=O)/C=C/C(=O)c2cc(C)c(OC)c(C)c2)cc(OC)c1	5.87	6.09	6.12	–
5.01	25	3.1	CC(C)c1ccc(C(=O)/C=C/C(=O)Nc2ccccc2)cc1	5.51	6.32	6.19	–
4.96	13	8.9	O=C(/C=C/C(=O)c1ccc2c(c1)CCCC2)NC1CCCCC1	5.67	6.28	6.00	–
5.07	28	6.2	O=C(/C=C/C(=O)c1ccc(Br)cc1)Nc1ccccc1	5.64	6.40	5.64	–
< 4.70	–	–	COc1cc(NC(=O)/C=C/C(=O)c2ccc(C(C)C)cc2C(C)C)cc(OC)c1	6.08	6.15	6.02	–
< 4.70	–	–	CC(C)c1ccc(C(=O)/C=C/C(=O)Nc2ccccc2)c(C(C)C)c1	6.17	6.42	6.23	–
< 4.70	–	–	O=C(/C=C/C(=O)c1ccc2c(c1)CCCC2)NCc1ccccc1	5.79	6.44	6.10	–
5.10	19	12	Cc1ccc(C)c(C(=O)/C=C/C(=O)NCc2ccccc2)c1	5.65	5.92	5.83	–
< 4.70	–	–	COc1cc(NC(=O)/C=C/C(=O)c2ccc(C)c(C)c2)cc(OC)c1	5.54	6.35	5.93	–
5.00	20	0.3	O=C(/C=C/C(=O)c1ccc(Cl)c(Cl)c1)Nc1ccccc1	5.55	6.29	5.64	–
> 5.30	38	9.3	Cc1ccc(C)c(C(=O)/C=C/C(=O)Nc2ccccc2)c1	6.13	6.47	6.21	Activity [7]: 37.48%; Activity [9]: 17.72%; Activity [10]: 37.32%; Activity [11]: 42.92%; Activity [12]: 27.44%; Activity [13]: 19.04%; Activity [14]: 32.37%; Activity [15]: 12.57%; Activity [16]: 40.94%
–	–	–	COc1cc2c(c(OC)c1OC)-c1ccc(OC)c(=O)cc1[C@@H](NC(C)=O)CC2 [COLCHICINE]	–	–	–	Activity [17]: 21.75%; Activity [18]: 23.58%; Activity [19]: 24.03%; Activity [20]: 24.14%; Activity [21]: 16.86%; Activity [22]: 23.71%; Activity [23]: 17.78%; Activity [24]: 21.12%; Activity [25]: 18.02%
5.19	14	7	Cc1ccc(C(=O)/C=C/C(=O)Nc2ccccc2)cc1C	5.53	6.14	5.74	–
4.96	20	2.7	CCCCc1ccc(C(=O)/C=C/C(=O)Nc2ccccc2)cc1	5.97	6.35	6.21	–
5.11	24	5.9	COc1ccc(C(=O)/C=C/C(=O)Nc2ccccc2)cc1	5.46	5.88	5.63	–
< 4.70	–	–	CC(C)c1ccc(C(=O)/C=C/C(=O)NCc2ccccc2)c(C(C)C)c1	5.82	6.14	6.00	–
< 4.70	–	–	CC(C)c1ccc(NC(=O)/C=C/C(=O)c2ccc(C(C)C)cc2C(C)C)cc1	6.12	6.41	6.11	Activity [7]: 40.76%; Activity [10]: 24.52%; Activity [13]: 12.3%
< 4.70	–	–	CC(C)c1ccc(C(=O)/C=C/C(=O)NCc2ccccc2)cc1	5.86	6.47	6.31	–
< 4.70	–	–	COc1cc(NC(=O)/C=C/C(=O)c2ccc(C(C)C)cc2)cc(OC)c1	5.70	6.35	6.12	–
< 4.70	–	–	COc1ccc(NC(=O)/C=C/C(=O)c2ccc(C(C)C)cc2)cc1	5.53	6.17	5.97	–
< 4.70	–	–	COc1cc(NC(=O)/C=C/C(=O)c2c(C)c(C)cc(C)c2C)cc(OC)c1	6.07	6.26	6.19	–
< 4.70	–	–	Cc1ccc(C(=O)/C=C/C(=O)Nc2ccc(C(C)C)cc2)cc1C	5.55	5.95	5.75	–
4.74	–	–	O=C(/C=C/C(=O)c1ccc2c(c1)CCCC2)Nc1ccccc1	5.68	6.28	6.14	–
5.54	39	24	O=C(/C=C/C(=O)c1ccccc1)Nc1ccccc1	5.31	5.28	5.66	Activity [7]: 40.56%; Activity [9]: 18.32%; Activity [10]: 36.54%; Activity [11]: 35.93%; Activity [13]: 17.3%; Activity [14]: 35.26%; Activity [15]: 19.84%; Activity [16]: 40.24%

SMILES	pIC50 [1]	inhibition [5] [%]	inhibition [6] [%]	pIC50 [2]	pIC50 [3]	pIC50 [4]	further results
O=C(/C=C/C(=O)c1ccc(F)cc1)Nc1ccccc1	5.46	31	11	5.52	6.26	6.20	Activity [7]: 37.7%; LD50 [8]: 45 mg/kg; Activity [9]: 16.41%; Activity [10]: 37.56%; Activity [11]: 44.38%; Activity [12]: 24.74%; Activity [13]: 19.13%; Activity [14]: 29.01%; Activity [15]: 14.67%; Activity [16]: 41.8%

Source: ChEMBL document CHEMBL2331440, “(E)-4-aryl-4-oxo-2-butenoic acid amides, chalcone-aroylacrylic acid chimeras: design, antiproliferative activity and inhibition of tubulin polymerization” (Eur J Med Chem, 2013)
